Experimental data of several laboratories.
Lines come from different studies, so protocols differ.
Target: Phosphorylase b kinase gamma catalytic chain, liver/testis isoform (PHKG2, Homo sapiens, UniProt P15735)
One construct used (P15735 1-406): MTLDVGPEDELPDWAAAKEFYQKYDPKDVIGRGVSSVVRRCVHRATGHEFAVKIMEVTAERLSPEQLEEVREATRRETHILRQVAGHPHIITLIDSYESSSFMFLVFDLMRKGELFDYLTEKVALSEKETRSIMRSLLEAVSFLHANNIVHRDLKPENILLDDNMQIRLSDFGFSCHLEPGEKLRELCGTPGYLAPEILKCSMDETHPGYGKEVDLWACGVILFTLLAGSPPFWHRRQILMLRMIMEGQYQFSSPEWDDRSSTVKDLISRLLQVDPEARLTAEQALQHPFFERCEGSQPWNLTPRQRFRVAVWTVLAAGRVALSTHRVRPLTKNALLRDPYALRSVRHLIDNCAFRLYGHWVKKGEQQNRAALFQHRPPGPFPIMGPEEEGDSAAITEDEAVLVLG

O=C(Nc1cnn(-c2csc(C(=O)NC3COC3)c2)c1)Nc1ccccc1Cl — remaining activity (enzyme activity, inhibitor; 5 µM): 101%
CCN(CC)CCNC(=O)c1c(C)[nH]c(/C=C2\C(=O)Nc3ccc(F)cc32)c1C — inhibition (enzyme activity, inhibitor; 0.3 µM): 81%
COc1cc2c(Nc3ccc(Br)cc3F)ncnc2cc1OCC1CCN(C)CC1 — remaining signal (cell-free assay; 0.5 µM): 99.1%
CCN1CCN(Cc2ccc(NC(=O)c3ccc(C)c(Oc4ccnc5[nH]ccc45)c3)cc2C(F)(F)F)CC1 — inhibition (target engagement in cells, inhibitor, chemoproteomics; Huh-7; 10 µM): -12.3%
Cc1ccc(C(=O)Nc2ccc(CN3CCN(C)CC3)c(C(F)(F)F)c2)cc1C#Cc1cnc2cccnn12 — remaining activity (enzyme activity, inhibitor; 23.5 nM): 100%
Cn1nc(C(F)(F)F)cc1-c1cnc(N2CCc3cc(S(=O)(=O)Nc4c(F)cc(Cl)cc4F)cc(N4CCCC4=O)c32)nc1 — remaining binding (cell-free assay, competition with immobilised ligand; 1 µM): 96%
Nc1ncnc2occ(-c3ccc(NC(=O)Nc4cc(C(F)(F)F)ccc4F)cc3)c12 — remaining signal (cell-free assay, inhibitor; 20 µM): 53%
CCCCN(CCCC)C(=O)CN1C[C@H](c2cc(OC)c3c(c2)OCO3)[C@@H](C(=O)O)[C@@H]1CC(C)(C)CCC — remaining binding (cell-free assay, competition with immobilised ligand; 1 µM): 100%
Cc1cnc(NC2CCOCC2)nc1-n1cnc(C(=O)NC(CN)c2cc(F)cc(Cl)c2)c1 (stereo not shown) — remaining activity (enzyme activity, inhibitor, radiometric; 1 µM): 97%
Oc1cccc(-c2nc(N3CCOCC3)c3oc4ncccc4c3n2)c1 — remaining signal (cell-free assay; 0.5 µM): 99.1%
COc1ccc2c(c1)O[C@H](c1ccc(OC)c(OC)c1)C[C@@H]2NC(=O)C1(c2ccc3c(c2)OC(F)(F)O3)CC1 — remaining binding (cell-free assay, competition with immobilised ligand; 1 µM): 93%
CC(C)(C)c1nc(-c2cccc(NS(=O)(=O)c3c(F)cccc3F)c2F)c(-c2ccnc(N)n2)s1 — remaining activity (enzyme activity, inhibitor, radiometric; 1 µM): 88%
Cc1ccc(NC(=O)c2ccc(C)c(C(F)(F)F)c2)cc1C#Cc1nn(C2CCC(O)CC2)c2ncnc(N)c12 (stereo not shown) — remaining signal (cell-free assay; 10 µM): 113%
CCCCNc1ncc2c(-c3ccc(F)cc3)nn(C[C@H]3CC[C@H](N)CC3)c2n1 — inhibition (target engagement in cells, inhibitor, chemoproteomics; 20 mM): -3.3%
COc1cc2ncnc(Nc3ccc(Oc4ccccc4)cc3C)c2cc1OC — inhibition (enzyme activity, inhibitor; 1 µM): 0%
CC(C)c1ccc(NC(=O)c2cccs2)c(-c2nc3ccccc3[nH]c2=O)c1 — activity vs control (enzyme activity, inhibitor; 1 µM): 96%
Nc1nc(Nc2ccc(S(N)(=O)=O)cc2)nn1C(=O)c1c(F)cccc1F — remaining signal (cell-free assay; 0.5 µM): 102%
CCC(=O)N[C@H]1CC[C@@H](C(=O)N(C)c2ccc(-c3nc4ccccc4o3)cc2)C1 — remaining binding (cell-free assay, competition with immobilised ligand; 1 µM): 100%
CCCS(=O)(=O)Nc1ccc(F)c(C(=O)c2c[nH]c3ncc(-c4ccc(Cl)cc4)cc23)c1F — inhibition (enzyme activity, inhibitor; 1 µM): < 10%
Cc1ccc(C(=O)NCc2ccsc2)cc1C#Cc1cn(C(C)C)c2ncnc(N)c12 — activity vs control (enzyme activity, inhibitor; 1 µM): 110%
CCc1ccccc1C(=O)Nc1n[nH]c2c(C)c(F)c(C3C(C#N)=C(C)N(C)C(C)=C3C#N)cc12 — remaining binding (cell-free assay, competition with immobilised ligand; 1 µM): 81%
O=C(Nc1cnn(-c2csc(C(=O)NC3COC3)c2)c1)Nc1c(F)cccc1Cl — remaining activity (enzyme activity, inhibitor; 5 µM): 131%
CC(C)CC(=O)N1CCc2nc(-c3ccc(Br)cc3)nc(N(C)Cc3ccccc3)c2C1 — remaining binding (cell-free assay, competition with immobilised ligand; 0.1 µM): 100%
Cc1ccc(Nc2nccc(N(C)c3ccc4c(C)n(C)nc4c3)n2)cc1S(N)(=O)=O — inhibition (enzyme activity, inhibitor; 10 µM): -2%
CC(=O)N1CCC(c2ccc(C(=O)NC3=NCCN3)cc2C(F)(F)F)CC1 — remaining binding (cell-free assay, competition with immobilised ligand; 1 µM): 100%
N#CCCc1ccc2c(c1)-c1[nH]c3ccc([N+](=O)[O-])cc3c1CC(=O)N2 — remaining signal (cell-free assay; 0.5 µM): 99.1%
CO[C@@H](C)c1c(Nc2ccc([C@H](N(C)C(=O)C3CCS(=O)(=O)CC3)C(F)(F)F)cc2)cnc2cc(Cl)nn12 — remaining binding (cell-free assay, competition with immobilised ligand; 1 µM): 96%
O=C1NC(=O)c2cc(Nc3ccc(F)cc3)c(Nc3ccc(F)cc3)cc21 — remaining signal (cell-free assay; 0.5 µM): 97.1%
